Bounds are passed on as bounds.

One may read the IC50 as the concentration that gives 50% inhibition. Low readings indicate inhibition by little substance, high ones a need for much substance. The term EC50 denotes the midpoint of the concentration-response curve. Broadly, the pKa is the pH at which an ionisable group is half protonated. Usually logD stands for lipophilicity at a set pH, counting ionised and neutral species. The low end stands for a more hydrophilic compound, the high end for a more lipophilic compound.

The target in data set [1] is T1, RNA-directed RNA polymerase (Hepacivirus hominis, UniProt O39930). Nature of the data set: Inhibitory activity against HCV 1b BK NS5B deltaC55 RNA polymerase. More on the design: species or system Hepatitis C virus subtype 1b. The method in brief:
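Purified HCV 1b-BK NS5B∆C55 (residues 1-536) expressed in E. coli BL21(DE3). Polymerase activity read on a homopolymeric template RNA at pH 7.4. IC50 is the average of at least three independent determinations; standard deviations within 30% of the average.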

In another data set the target is Hepatitis C virus. Nature of the data set: Inhibition of subgenomic HCV RNA replication in Huh-7 cells (replicon assay).
Data set [2] concerns the target T1, RNA-directed RNA polymerase. Nature of the data set: Inhibitory activity against HCV 1b BK NS5B RNA polymerase. Also noted: species or system Hepatitis C virus subtype 1b. The method, boiled down: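 Purified HCV 1b-BK NS5B∆C55 (residues 1-536), expressed in E. coli BL21(DE3), assayed with a homopolymeric template RNA at pH 7.4 with Mg as metal ion; IC50 taken as the average of at least three independent determinations.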

A short description of data set [3]: Dissociation constant, pKa of the compound. It is filed as physicochemical.
The nature of data set [4]: Lipophilicity as measured by LogD at pH 7.4. Particulars: buffer. It is filed as physicochemical.
The target in data set [5] is T1, RNA-directed RNA polymerase. Nature of the data set: Inhibitory activity against HCV 2a BK NS5B deltaC21 RNA polymerase. Also noted: species or system Hepatitis C virus subtype 2a.
The target is the same in data set [6]. Nature of the data set: Inhibitory activity against HCV 1b BK NS5B deltaC21 RNA polymerase. More on the design: species or system Hepatitis C virus subtype 1b. The method, boiled down:
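HCV 1b-BK NS5B∆C21 (residues 1-570), expressed in E. coli BL21(DE3) and purified; polymerase activity measured on a homopolymeric template RNA; IC50 read-out.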

For data set [7] the target is unchanged. Nature of the data set: Inhibitory activity against HCV 1b BK NS5B deltaC55 RNA polymerase involving magnesium chelation. Also noted: species or system Hepatitis C virus subtype 1b. The method, boiled down: (§1)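 HCV 1b-BK NS5B∆C55 (residues 1-536) from E. coli BL21(DE3), assayed on a homopolymeric template RNA with either Mg or Mn as the divalent metal ion. IC50 taken under each metal.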

For data set [8] the target is unchanged. Nature of the data set: Inhibitory activity against HCV 3a BK NS5B deltaC21 RNA polymerase.
For data set [9] the target is unchanged. Nature of the data set: Inhibitory activity against HCV 1b BK NS5B deltaC55 RNA polymerase involving manganese chelation. More on the design: species or system Hepatitis C virus subtype 1b. The method in brief:
as §1

A further data set is filed under the species Homo sapiens. Nature of the data set: Percent of unbound ligand in human plasma. Format: ADME, organism-based.
The target of data set [10] is RNA-directed RNA polymerase (Hepacivirus hominis, UniProt O39930, DELTAC55/R158M). Nature of the data set: Inhibitory activity against HCV 1b BK NS5B deltaC55-R158M mutant RNA polymerase. More on the design: species or system Hepatitis C virus subtype 1b. The method, boiled down: (§2)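 HCV 1b-BK NS5B∆C55 (residues 1-536) carrying R158M or R158K, expressed in E. coli BL21(DE3) and purified. Polymerase run on a homopolymeric template RNA with UTP as substrate; IC50 and UTP Km measured in duplicate.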

Data set [11] addresses RNA-directed RNA polymerase (Hepacivirus hominis, UniProt O39930, DELTAC55/R158K). Nature of the data set: Inhibitory activity against HCV 1b BK NS5B deltaC55-R158K mutant RNA polymerase. Also noted: species or system Hepatitis C virus subtype 1b. The method, boiled down: as §2

T1 sequence (O39930 whole entry, the tested form may be a part): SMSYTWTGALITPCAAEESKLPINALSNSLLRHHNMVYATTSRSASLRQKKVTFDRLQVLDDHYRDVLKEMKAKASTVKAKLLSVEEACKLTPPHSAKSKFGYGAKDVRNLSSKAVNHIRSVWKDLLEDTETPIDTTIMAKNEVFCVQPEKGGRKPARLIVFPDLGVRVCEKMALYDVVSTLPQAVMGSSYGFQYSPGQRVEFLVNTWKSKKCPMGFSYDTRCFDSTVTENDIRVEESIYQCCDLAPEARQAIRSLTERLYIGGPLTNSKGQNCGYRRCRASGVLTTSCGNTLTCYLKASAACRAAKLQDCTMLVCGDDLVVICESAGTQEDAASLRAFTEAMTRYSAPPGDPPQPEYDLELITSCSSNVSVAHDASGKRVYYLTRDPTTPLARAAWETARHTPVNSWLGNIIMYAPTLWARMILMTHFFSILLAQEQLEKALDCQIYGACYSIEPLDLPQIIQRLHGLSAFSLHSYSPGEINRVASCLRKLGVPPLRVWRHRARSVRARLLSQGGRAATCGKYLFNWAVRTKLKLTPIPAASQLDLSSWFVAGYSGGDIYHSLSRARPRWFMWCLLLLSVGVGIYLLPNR

Turning to `CCCCc1nc(C(=O)O)c(O)c(=O)[nH]1`, the IC50 in data set [1] is over 50000 nM.
`O=C(Nc1ccsc1-c1nc(O)c(O)c(C(=O)O)n1)OCc1c(Cl)cccc1Cl` yielded an IC50 in data set [1] of 190 nM. This compound yielded an EC50 at Hepatitis C virus of 18600 nM.
Consider `O=C(NCc1ccccc1Cl)Nc1ccsc1-c1nc(O)c(O)c(C(=O)O)n1`, for which the IC50 in data set [2] is 130 nM; in [5], 44 nM; in data set [6] it was 45 nM; in data set [1] it was 150 nM; in [7], 150 nM; in data set [8], 48 nM. In data set [9], this compound yielded an IC50 of 36 nM. Also, the pKa in [3] is 6.6. Also, in data set [4], the logD came out at 0.37. For the same compound, a half-maximal effect on Hepatitis C virus (EC50) was put at 9300 nM.
In [1], `O=C(O)c1nc(-c2ccc([N+](=O)[O-])s2)[nH]c(=O)c1O` displayed an IC50 of 16000 nM.
On to `O=C(O)c1nc(-c2sccc2[N+](=O)[O-])nc(O)c1O`, for which the pKa in [3] was 6.9. Also, the IC50 in data set [1] amounted to 680 nM; in data set [7], 680 nM; in [9], 65 nM.
In data set [1], `O=C(NCc1csc2ccccc12)Nc1ccsc1-c1nc(O)c(O)c(C(=O)O)n1` came in with an IC50 of 220 nM. At Hepatitis C virus, this compound yielded an EC50 of 30000 nM.
In data set [1], `Cc1ccsc1-c1nc(O)c(O)c(C(=O)O)n1` gave an IC50 of 5600 nM.
In turn, `Cn1c(-c2cccs2)nc(C(=O)O)c(O)c1=O` had a pKa in [3] of 9.1. Also, the results for the IC50 in [1] and in [9] were 4200 nM and 460 nM, respectively.
As to `Cc1cccc(Cl)c1CNC(=O)Nc1ccsc1-c1nc(O)c(O)c(C(=O)O)n1`, in the data set filed under Homo sapiens, the Fu came to 0.2%. The same compound had a logD in [4] of 0.6. Further, the IC50 in data set [1] worked out at 90 nM. Also, on Hepatitis C virus, the concentration for a half-maximal effect (EC50) was found to be 13600 nM.
In data set [1], `C=CCn1c(-c2sccc2[N+](=O)[O-])nc(C(=O)O)c(O)c1=O` yielded a concentration for half-maximal inhibition (IC50) of 69300 nM.
Still for that read-out and setting: as for `O=C(O)c1nc(-c2cnccn2)nc(O)c1O`, the figure is 5300 nM; as for `CS(=O)(=O)c1nc(C(=O)O)c(O)c(=O)[nH]1`, 2400 nM; as for `O=C(O)c1nc(-c2sccc2NS(=O)(=O)c2ccc3ccccc3c2)[nH]c(=O)c1O`, 1420 nM.
As to `O=C(O)c1nc(-c2ccco2)nc(O)c1O`, the pKa in [3] was 7.4. Moreover, the results for the IC50 in data set [1], in data set [7] and in data set [9] were 2900 nM, 2900 nM and 240 nM, respectively.
As for `O=C(O)c1nc(C2CCCCC2)nc(O)c1O`, in data set [3], the pKa is 8.7. Also, the 50% inhibitory concentration (IC50) in [1] is over 50000 nM; in data set [7], over 50000 nM; in data set [9], over 25000 nM.
For the compound `O=C(CCc1ccccc1)Nc1ccsc1-c1nc(O)c(O)c(C(=O)O)n1`, the IC50 in data set [1] is 580 nM. On Hepatitis C virus, this compound returned an EC50 of over 50000 nM.
`O=C(Nc1csc(-c2nc(C(=O)O)c(O)c(=O)[nH]2)c1)c1cccs1` had an IC50 in data set [1] of 13800 nM.
`O=C(Nc1ccccc1)Nc1ccsc1-c1nc(O)c(O)c(C(=O)O)n1` returned an IC50 in data set [1] of 580 nM. Moreover, the EC50 at Hepatitis C virus was over 50000 nM.
The corresponding values for `O=C(Cc1ccccc1Cl)Nc1ccsc1-c1nc(O)c(O)c(C(=O)O)n1` are 210 nM and 53300 nM.
For the compound `O=C(Cc1c(-c2ccccc2)[nH]c2ccccc12)Nc1ccsc1-c1nc(C(=O)O)c(O)c(=O)[nH]1`, the IC50 in data set [1] turned out to be 280 nM. The compound also gave an EC50 on Hepatitis C virus of over 50000 nM.
`O=C(O)c1nc(-c2cc([N+](=O)[O-])cs2)nc(O)c1O`: half-maximal inhibition in data set [1] (IC50) required 9400 nM.
Same read-out and setting: as for `Nc1ccsc1-c1nc(C(=O)O)c(O)c(=O)[nH]1`, the figure is 1900 nM.
`O=C(O)c1nc(-c2cccs2)nc(O)c1O`: the results for the IC50 in data set [10], in [11] and in [9] were 9300 nM, 92000 nM and 240 nM, respectively. The compound also had a pKa in data set [3] of 7.7. The compound further came in with a logD in [4] of -1.95.
`Cn1c(-c2sccc2[N+](=O)[O-])nc(C(=O)O)c(O)c1=O` showed an IC50 in [1] of 8700 nM.
For `O=C(Nc1ccsc1-c1nc(O)c(O)c(C(=O)O)n1)OCc1ccccc1Cl`, the figures for the IC50 in data set [10], in data set [1] and in data set [11] were 340 nM, 140 nM and 900 nM, respectively. Moreover, on Hepatitis C virus, the EC50 stood at 31500 nM.
On to `Cc1ccc(-c2nc(O)c(O)c(C(=O)O)n2)s1`, for which the IC50 in [1] was found to be 48600 nM.
On to `O=C(O)c1nc(-c2sccc2[N+](=O)[O-])n(Cc2ccccc2)c(=O)c1O`, for which, in data set [1], the IC50 came out at 79300 nM.
As to `O=C(Nc1ccsc1-c1nc(C(=O)O)c(O)c(=O)[nH]1)OCc1cccc2ccccc12`, half-maximal inhibition in data set [1] (IC50) required 140 nM. Also, it took 13600 nM to reach a half-maximal effect at Hepatitis C virus (EC50).
Consider `O=C(O)c1nc(-c2ccccc2)nc(O)c1O`, for which, in data set [3], the pKa worked out at 8.6.
In data set [4], `O=C(Nc1ccsc1-c1nc(C(=O)O)c(O)c(=O)[nH]1)OCCc1ccccc1` came in with a log distribution coefficient (logD) of -0.43. In data set [1], this compound returned an IC50 of 460 nM. The same compound returned an EC50 on Hepatitis C virus of over 50000 nM.
Turning to `O=C(Cc1c[nH]c2ccccc12)Nc1ccsc1-c1nc(O)c(O)c(C(=O)O)n1`, the IC50 in [1] is 200 nM. On Hepatitis C virus, this compound gave an EC50 of over 50000 nM.
`O=C(O)c1nc(Cc2ccccc2)nc(O)c1O` yielded an IC50 in data set [1] of over 50000 nM.
Still for that read-out and setting: as for `O=C(Cc1ccccc1)Nc1ccsc1-c1nc(O)c(O)c(C(=O)O)n1`, the figure is 380 nM.
`O=C(Nc1ccsc1-c1nc(C(=O)O)c(O)c(=O)[nH]1)c1ccccc1` yielded an IC50 in data set [1] of 800 nM. Moreover, at Hepatitis C virus, the EC50 is over 50000 nM.
On to `O=C(Nc1ccsc1-c1nc(O)c(O)c(C(=O)O)n1)OCc1ccccc1`, for which the half-maximal inhibitory concentration (IC50) in data set [1] was 290 nM.
In turn, `O=C(NCCc1ccccc1)Nc1ccsc1-c1nc(O)c(O)c(C(=O)O)n1` returned a 50% inhibitory concentration (IC50) in [1] of 620 nM. Besides, the concentration for a half-maximal effect (EC50) at Hepatitis C virus is over 50000 nM.
`O=C(O)c1nc(-c2cc3ccccc3s2)nc(O)c1O` yielded an IC50 in data set [1] of 11600 nM.
Turning to `O=C(O)c1nc(-c2nccs2)nc(O)c1O`, the 50% inhibitory concentration (IC50) in [10] is 2770 nM; in data set [1], 760 nM; in data set [7], 760 nM; in [11], 16000 nM; in data set [9] it was 210 nM. For the same compound, the pKa in data set [3] worked out at 6.9. Besides, the logD in data set [4] is -2.12.
In turn, `O=C(Cc1csc2ccccc12)Nc1ccsc1-c1nc(C(=O)O)c(O)c(=O)[nH]1` displayed an IC50 in data set [1] of 230 nM. On Hepatitis C virus, this compound gave an EC50 of over 50000 nM.
The compound `O=C(NCc1ccccc1)Nc1ccsc1-c1nc(O)c(O)c(C(=O)O)n1` had a half-maximal inhibitory concentration (IC50) in data set [1] of 230 nM.

(Values after ChEMBL document CHEMBL1138187, “2-(2-Thienyl)-5,6-dihydroxy-4-carboxypyrimidines as inhibitors of the hepatitis C virus NS5B polymerase: discovery, SAR, modeling, and mutagenesis” (J Med Chem, 2006).)
